pIC50: −log10 of the molar value. Calls of active or inactive are those of the source. The rule behind the calls is not given here.
Legend:
[1] = test system: HeLa; experiment: Antiproliferative activity against human HeLa cells after 48 hrs by MTT assay; format: functional, cell-based
Method in brief: (§1)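 Cells in DMEM/10% FBS pre-incubated 24 h at 37 °C, then compound-treated 48 h (10 mM DMSO stock diluted in medium). MTT (10 µL of 5 mg/mL) added for 4 h; formazan dissolved in DMSO, absorbance read at 570 nm. IC50 = 50% inhibitory concentration, mean of three individual experiments.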

[2] = test system: MCF7; experiment: Antiproliferative activity against human MCF7 cells after 48 hrs by MTT assay; format: functional, cell-based; details: MCF7, 48 h; method in brief: as §1
[3] = test system: DU-145; experiment: Antiproliferative activity against human DU145 cells after 48 hrs by MTT assay; format: functional, cell-based; details: DU-145, 48 h; method in brief: as §1
[4] = test system: A549; experiment: Antiproliferative activity against human A549 cells after 48 hrs by MTT assay; format: functional, cell-based; details: A549, 48 h; method in brief: as §1
[5] = test system: HepG2; experiment: Antiproliferative activity against human HepG2 cells after 48 hrs by MTT assay; format: functional, cell-based; details: HepG2, 48 h; method in brief: as §1
[6] = test system: HT-29; experiment: Antiproliferative activity against human HT-29 cells after 48 hrs by MTT assay; format: functional, cell-based; details: HT-29, 48 h; method in brief: as §1
[7] = test system: NIH3T3; experiment: Antiproliferative activity against mouse NIH/3T3 cells after 48 hrs by MTT assay; format: cell-based; details: NIH3T3, 48 h; method in brief: as §1
[8] = test system: DU-145; experiment: Cell cycle arrest in human DU145 cells assessed as accumulation at G2/M phase at 0.5 uM after 24 hrs by propidium iodide staining based flow cytometry relative to control; format: functional
Method in brief: (§2)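 DU-145 cells (2x10^5/well) serum-starved 24 h to synchronize, then treated in complete medium for 24 h. Harvested and fixed in 70% ethanol at -20 °C for 30 min. RNase A (0.1 mg/mL, 37 °C, 30 min), then propidium iodide (50 µg/mL, 30 min on ice, dark). DNA content measured by flow cytometry.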

[9] = test system: DU-145; experiment: Cell cycle arrest in human DU145 cells assessed as accumulation at G2/M phase at 1 uM after 24 hrs by propidium iodide staining based flow cytometry relative to control; format: functional; method in brief: as §2
[10] = biological target: DNA topoisomerase 2-alpha (Homo sapiens) (UniProt P11388); experiment: Poison activity at recombinant human topoisomerase-2 alpha assessed as linear DNA formation using pHOT1 kDNA as substrate at 100 uM after 10 mins by agarose gel electrophoresis method
Sequence of DNA topoisomerase 2-alpha (Homo sapiens) (P11388 whole entry): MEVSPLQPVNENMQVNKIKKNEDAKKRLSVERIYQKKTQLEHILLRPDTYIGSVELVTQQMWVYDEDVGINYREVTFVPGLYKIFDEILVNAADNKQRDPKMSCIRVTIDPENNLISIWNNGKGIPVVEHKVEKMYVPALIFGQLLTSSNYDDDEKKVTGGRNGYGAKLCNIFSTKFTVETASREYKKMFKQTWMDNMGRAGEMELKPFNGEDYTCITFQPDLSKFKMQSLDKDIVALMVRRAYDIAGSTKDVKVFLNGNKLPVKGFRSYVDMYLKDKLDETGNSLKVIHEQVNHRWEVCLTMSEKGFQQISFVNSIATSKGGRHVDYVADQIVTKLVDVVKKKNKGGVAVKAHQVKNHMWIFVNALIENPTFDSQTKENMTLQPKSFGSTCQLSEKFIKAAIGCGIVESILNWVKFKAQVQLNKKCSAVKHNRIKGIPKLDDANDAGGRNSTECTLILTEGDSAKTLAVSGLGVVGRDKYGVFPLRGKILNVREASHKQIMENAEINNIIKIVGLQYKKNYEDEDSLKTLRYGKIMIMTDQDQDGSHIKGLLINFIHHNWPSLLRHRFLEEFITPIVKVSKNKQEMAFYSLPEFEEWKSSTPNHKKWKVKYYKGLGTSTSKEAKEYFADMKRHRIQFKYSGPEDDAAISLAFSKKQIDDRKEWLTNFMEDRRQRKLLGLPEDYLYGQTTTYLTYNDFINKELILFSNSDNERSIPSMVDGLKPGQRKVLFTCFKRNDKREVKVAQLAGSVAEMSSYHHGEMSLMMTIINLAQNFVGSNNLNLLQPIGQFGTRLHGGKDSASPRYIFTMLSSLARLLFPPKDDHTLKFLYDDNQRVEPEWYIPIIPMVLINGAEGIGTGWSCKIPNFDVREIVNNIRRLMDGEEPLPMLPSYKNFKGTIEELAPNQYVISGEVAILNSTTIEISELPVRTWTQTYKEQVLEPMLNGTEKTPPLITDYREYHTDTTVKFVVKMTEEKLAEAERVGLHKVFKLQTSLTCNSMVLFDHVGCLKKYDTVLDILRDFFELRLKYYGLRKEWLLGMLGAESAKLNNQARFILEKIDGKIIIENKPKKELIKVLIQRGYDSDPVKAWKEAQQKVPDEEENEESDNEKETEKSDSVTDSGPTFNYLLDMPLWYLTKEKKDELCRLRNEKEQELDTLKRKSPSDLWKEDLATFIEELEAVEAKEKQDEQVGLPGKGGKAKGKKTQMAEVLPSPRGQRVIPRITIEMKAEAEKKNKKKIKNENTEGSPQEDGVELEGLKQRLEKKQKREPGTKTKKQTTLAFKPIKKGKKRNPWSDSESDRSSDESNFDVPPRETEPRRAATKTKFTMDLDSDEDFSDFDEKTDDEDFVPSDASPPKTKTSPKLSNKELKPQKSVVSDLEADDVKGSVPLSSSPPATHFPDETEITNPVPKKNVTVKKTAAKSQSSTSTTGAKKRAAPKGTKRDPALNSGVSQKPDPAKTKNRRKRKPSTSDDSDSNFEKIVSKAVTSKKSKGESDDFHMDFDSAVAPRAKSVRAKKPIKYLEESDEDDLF
Method in brief: (§3)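 Five units human recombinant topo II, 10 min at 37 °C. Stopped with loading-dye stop buffer; products resolved on 1% agarose gel in TAE (catenated, decatenated, linear DNA).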

[11] = test system: DU-145; experiment: Induction of apoptosis in human DU145 cells assessed as cell detachment from substratum at 0.5 to 1 uM after 24 hrs by phase contrast microscopic method; format: functional, cell-based
Method in brief: (§4)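 DU-145 cells (2x10^5/well) plated overnight; medium replaced with fresh medium containing compound at indicated concentrations for 24 h. Cell morphology examined and photographed by phase-contrast microscopy.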

[12] = test system: DU-145; experiment: Induction of apoptosis in human DU145 cells assessed as cell shrinkage at 0.5 to 1 uM after 24 hrs by phase contrast microscopic method; format: functional, cell-based; method in brief: as §4
[13] = test system: DU-145; experiment: Induction of apoptosis in human DU145 cells assessed as nuclear condensation at 0.5 to 1 uM after 24 hrs by Hoechst staining based fluorescence microscopic method; format: functional, cell-based
Method in brief: (§5)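 DU-145 cells (1x10^5/well) incubated overnight, then treated 24 h. After three PBS washes, stained with Hoechst (1 µg/ml) for 20 min at 37 °C and washed. Imaged by fluorescence microscopy; random fields counted for chromatin condensation and nuclear fragmentation.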

[14] = test system: DU-145; experiment: Induction of apoptosis in human DU145 cells assessed as nuclear fragmentation at 0.5 to 1 uM after 24 hrs by Hoechst staining based fluorescence microscopic method; format: functional, cell-based; method in brief: as §5
[15] = test system: DU-145; experiment: Induction of mitochondrial membrane potential loss in human DU145 cells […] at 0.5 to 1 uM after 24 hrs by JC1 staining based flow cytometry; format: functional, cell-based
Method in brief: (§6)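 Cells (2x10^5/well) treated 24 h, trypsinized and pelleted (400 g, 5 min). Incubated with freshly made JC-1 working solution for 15 min at 37 °C, washed twice in assay buffer. Analysed by flow cytometry as percentage of J-aggregate versus J-monomer cells.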

[16] = test system: DU-145; experiment: Induction of ROS production in human DU145 cells at 0.5 to 1 uM after 24 hrs by DCFDA staining based fluorescence microscopic method; format: functional, cell-based
Method in brief: (§7)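 DU-145 cells (2x10^5/well) plated overnight, then treated 24 h at indicated concentrations. Medium replaced with DCFDA (10 µM) for 30 min at room temperature in the dark. After PBS washes, fluorescence was imaged by microscopy and reported as mean fluorescence intensity.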

[17] = test system: DU-145; experiment: Antimigratory activity against human DU145 cells at 0.5 to 1 uM after 24 to 48 hrs by phase contrast microscopic based scratch assay; format: functional, cell-based
Method in brief: (§8)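 DU-145 cells seeded at 2x10^5/well and grown to confluence; wound made with a sterile 200 µL tip, debris washed off with PBS. Fresh medium with compound at the indicated concentrations added. Migration followed by phase-contrast microscopy with images at 0, 24 and 48 h.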

[18] = test system: DU-145; experiment: Induction of apoptosis in human DU145 cells assessed as live cells at 0.5 uM after 24 hrs by Annexin V-FITC/propidium iodide staining based flow cytometry (reference value: 96.3%); format: functional
[19] = test system: DU-145; experiment: Induction of apoptosis in human DU145 cells assessed as early apoptotic cells at 0.5 uM after 24 hrs by Annexin V-FITC/propidium iodide staining based flow cytometry (reference value: 0.56%); format: functional
[20] = test system: DU-145; experiment: Induction of apoptosis in human DU145 cells assessed as late apoptotic cells at 0.5 uM after 24 hrs by Annexin V-FITC/propidium iodide staining based flow cytometry (reference value: 1.49%); format: functional
[21] = test system: DU-145; experiment: Induction of apoptosis in human DU145 cells assessed as necrotic cells at 0.5 uM after 24 hrs by Annexin V-FITC/propidium iodide staining based flow cytometry (reference value: 1.65%); format: functional
[22] = test system: DU-145; experiment: Induction of apoptosis in human DU145 cells assessed as live cells at 1 uM after 24 hrs by Annexin V-FITC/propidium iodide staining based flow cytometry (reference value: 96.3%); format: functional
[23] = test system: DU-145; experiment: Induction of apoptosis in human DU145 cells assessed as early apoptotic cells at 1 uM after 24 hrs by Annexin V-FITC/propidium iodide staining based flow cytometry (reference value: 0.56%); format: functional
[24] = test system: DU-145; experiment: Induction of apoptosis in human DU145 cells assessed as late apoptotic cells at 1 uM after 24 hrs by Annexin V-FITC/propidium iodide staining based flow cytometry (reference value: 1.49%); format: functional
[25] = test system: DU-145; experiment: Induction of apoptosis in human DU145 cells assessed as necrotic cells at 1 uM after 24 hrs by Annexin V-FITC/propidium iodide staining based flow cytometry (reference value: 1.65%); format: functional
[26] = biological target: DNA topoisomerase 2-alpha (Homo sapiens) (UniProt P11388); experiment: Inhibition of recombinant human topoisomerase-2 alpha assessed as reduction in decatenation of pHOT1 kDNA at 100 uM after 10 mins by agarose gel electrophoresis method; method in brief: as §3
[27] = test system: DU-145; experiment: Induction of ROS production in human DU145 cells after 24 hrs by DCFDA staining based fluorescence microscopic method; format: functional, cell-based; method in brief: as §7
[28] = test system: DU-145; experiment: Induction of apoptosis in human DU145 cells after 24 hrs by Annexin V-FITC/propidium iodide staining based flow cytometry; format: functional, cell-based
[29] = test system: DU-145; experiment: Cell cycle arrest in human DU145 cells assessed as accumulation at G2/M phase at 2 uM after 24 hrs by propidium iodide staining based flow cytometry relative to control; format: functional; method in brief: as §2
[30] = test system: DU-145; experiment: Induction of apoptosis in human DU145 cells assessed as morphological changes at 2 uM after 24 hrs by phase contrast microscopic method; format: functional, cell-based; method in brief: as §4
[31] = test system: DU-145; experiment: Induction of apoptosis in human DU145 cells assessed as nuclear condensation at 2 uM after 24 hrs by Hoechst staining based fluorescence microscopic method; format: functional, cell-based; method in brief: as §5
[32] = test system: DU-145; experiment: Induction of apoptosis in human DU145 cells assessed as nuclear fragmentation at 2 uM after 24 hrs by Hoechst staining based fluorescence microscopic method; format: functional, cell-based; method in brief: as §5
[33] = test system: DU-145; experiment: Induction of mitochondrial membrane potential loss in human DU145 cells […] at 2 uM after 24 hrs by JC1 staining based flow cytometry; format: functional, cell-based; method in brief: as §6
[34] = test system: DU-145; experiment: Induction of ROS production in human DU145 cells at 2 uM after 24 hrs by DCFDA staining based fluorescence microscopic method; format: functional, cell-based; method in brief: as §7
[35] = test system: DU-145; experiment: Antimigratory activity against human DU145 cells at 2 uM after 24 to 48 hrs by phase contrast microscopic based scratch assay; format: functional, cell-based; method in brief: as §8
[36] = test system: DU-145; experiment: Induction of apoptosis in human DU145 cells assessed as live cells at 2 uM after 24 hrs by Annexin V-FITC/propidium iodide staining based flow cytometry (reference value: 96.3%); format: functional
[37] = test system: DU-145; experiment: Induction of apoptosis in human DU145 cells assessed as early apoptotic cells at 2 uM after 24 hrs by Annexin V-FITC/propidium iodide staining based flow cytometry (reference value: 0.56%); format: functional
[38] = test system: DU-145; experiment: Induction of apoptosis in human DU145 cells assessed as late apoptotic cells at 2 uM after 24 hrs by Annexin V-FITC/propidium iodide staining based flow cytometry (reference value: 1.49%); format: functional
[39] = test system: DU-145; experiment: Induction of apoptosis in human DU145 cells assessed as necrotic cells at 2 uM after 24 hrs by Annexin V-FITC/propidium iodide staining based flow cytometry (reference value: 1.65%); format: functional

COc1cc([C@@H]2c3cc4c(cc3C(NC(=O)c3cn(-c5ccc(Cl)cc5)nn3)[C@H]3COC(=O)[C@H]23)OCO4)cc(OC)c1OC (single isomer, unassigned)
pIC50 [1]: 6.11
pIC50 [2]: 6.01
pIC50 [3]: 6.15
pIC50 [4]: 5.92
pIC50 [5]: 6.11
pIC50 [6]: 5.39
pIC50 [7]: 4.05
Activity [8]: 31.94%
Activity [9]: 35.61%
Activity [10]: Active
Activity [11]: Active
Activity [12]: Active
Activity [13]: Active
Activity [14]: Active
Activity [15]: inactive
Activity [16]: Active
Activity [17]: inactive
Activity [18]: 93.72%
Activity [19]: 3.94%
Activity [20]: 1.93%
Activity [21]: 0.41%
Activity [22]: 93.69%
Activity [23]: 4.35%
Activity [24]: 1.8%
Activity [25]: 0.16%

COc1cc([C@@H]2c3cc4c(cc3C(NC(=O)c3cn(-c5ccc(C(F)(F)F)cc5)nn3)[C@H]3COC(=O)[C@H]23)OCO4)cc(OC)c1OC (single isomer, unassigned)
pIC50 [1]: 5.92
pIC50 [2]: 5.87
pIC50 [3]: 6.05
pIC50 [4]: 5.71
pIC50 [5]: 5.92
pIC50 [6]: 5.36
pIC50 [7]: 4.08
Activity [8]: 52.42%
Activity [9]: 56.16%
inhibition [26]: Active
Activity [11]: Active
Activity [12]: Active
Activity [13]: Active
Activity [14]: Active
Activity [15]: Active
Activity [27]: Dose-dependent effect
Activity [17]: Active
Activity [18]: 89.65%
Activity [19]: 7.01%
Activity [20]: 2.6%
Activity [21]: 0.74%
Activity [22]: 79.84%
Activity [23]: 17.65%
Activity [24]: 2.46%
Activity [25]: 0.05%
Activity [28]: Dose-dependent effect

COc1ccc(-n2cc(C(=O)NC3c4cc5c(cc4[C@@H](c4cc(OC)c(OC)c(OC)c4)[C@H]4C(=O)OC[C@H]34)OCO5)nn2)cc1 (single isomer, unassigned)
pIC50 [1]: 5.19
pIC50 [2]: 5.95
pIC50 [3]: 6.00
pIC50 [4]: 5.79
pIC50 [5]: 5.55
pIC50 [6]: 4.94
pIC50 [7]: 4.20
Activity [8]: 56.71%
Activity [9]: 64.3%
Activity [10]: Active
Activity [11]: Active
Activity [12]: Active
Activity [13]: Active
Activity [14]: Active
Activity [15]: Active
Activity [27]: Dose-dependent effect
Activity [17]: Active
Activity [18]: 91.01%
Activity [19]: 6.76%
Activity [20]: 1.83%
Activity [21]: 0.4%
Activity [22]: 88.89%
Activity [23]: 7%
Activity [24]: 3.12%
Activity [25]: 0.99%
Activity [28]: Dose-dependent effect

COc1cc([C@@H]2c3cc4c(cc3[C@@H](O[C@@H]3O[C@@H]5CO[C@@H](C)O[C@H]5[C@H](O)[C@H]3O)[C@H]3COC(=O)[C@H]23)OCO4)cc(OC)c1O [ETOPOSIDE]
pIC50 [1]: 5.57
pIC50 [2]: 5.79
pIC50 [3]: 5.63
pIC50 [4]: 5.71
pIC50 [5]: 5.55
pIC50 [6]: 5.73
Activity [29]: 71.53%
Activity [10]: Active
Activity [30]: Active
Activity [31]: Active
Activity [32]: Active
Activity [33]: Active
Activity [34]: Active
Activity [35]: Active
Activity [36]: 91.09%
Activity [37]: 4.52%
Activity [38]: 3.86%
Activity [39]: 0.53%
